Reference: ChEMBL document CHEMBL4765333, “Novel NO-releasing scopoletin derivatives induce cell death via mitochondrial apoptosis pathway and cell cycle arrest” (Eur J Med Chem, 2020)

Key:
MCF7 [1] = experiment: Antiproliferative activity against human MCF7 cells assessed as inhibition of cell growth rate at 10 uM measured after 48 hrs by MTT assay; type: functional
In short: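 MCF-7 cells in DMEM with 10% FBS exposed to a single 10 µM concentration for 48 h. Read-out by MTT (0.5 mg/ml, 4 h, DMSO dissolution, A570). Inhibition rate given versus untreated control as mean ± SD, n = 3.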

[2] = Anticancer activity against human MDA-MB-231 cells assessed as inhibition of cell proliferation measured after 48 hrs by MTT assay; type: functional, cell-based; conditions: MDA-MB-23, 48 h
In short: (§1)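 Cells seeded at ~5,000/well, grown 24 h to partial monolayer, then exposed 48 h at 37°C, 5% CO2 to 0.5, 1, 2, 4, 10 and 20 µM (DMSO ≤0.1%). MTT final 0.5 mg/ml for 4 h, formazan dissolved in DMSO, A570. Survival expressed as % of untreated control; IC50 from dose-response curves; three independent experiments. MDA-MB-231, MCF-7, HepG2 in DMEM; A549 and LO-2 in RPMI-1640; 10% FBS.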

MCF7 [3] = experiment: Anticancer activity against human MCF7 cells assessed as inhibition of cell proliferation measured after 48 hrs by MTT assay; type: functional, cell-based; conditions: MCF7, 48 h; in short: as §1
HepG2 = experiment: Anticancer activity against human HepG2 cells assessed as inhibition of cell proliferation measured after 48 hrs by MTT assay; type: functional, cell-based; conditions: HepG2, 48 h; in short: as §1
A549 = experiment: Anticancer activity against human A549 cells assessed as inhibition of cell proliferation measured after 48 hrs by MTT assay; type: functional, cell-based; conditions: A549, 48 h
In short: as §1, with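 “experiments.” for “experiments. MDA-MB-231, MCF-7, HepG2 in DMEM; A549 and LO-2 in RPMI-1640; 10% FBS.”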

L02 = experiment: Cytotoxicity against human L02 cells assessed as reduction in cell viability measured after 48 hrs by MTT assay; type: cell-based; conditions: L02, 48 h; in short: as §1
[4] = Prodrug release in human MDA-MB-231 cells assessed as increase in intracellular NO level at 25 uM measured after 2.5 hrs by total nitric oxide assay; type: ADME, cell-based; conditions: mda-mb-23, 2.5 h
In short: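 MDA-MB-231 (2×10^5 cells/well) cultured 24 h, then treated 2.5 h with compound at 25 µM or DMSO. Cells harvested, lysed in nitric oxide assay buffer 1 h on ice; lysate NO quantified with a total nitric oxide assay kit. Mean ± SD, n = 3.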

[5] = Prodrug release in human MDA-MB-231 cells assessed as increase in intracellular NO level at 10 uM measured after 2.5 hrs by DAF-FM DA reagent based scanning electron microscopy; type: ADME, cell-based; conditions: mda-mb-231, 2.5 h, in the assay text read “laser scanning confocal microscopy” for “scanning electron microscopy”
In short: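 After 24 h growth at 5×10^4 cells/well, MDA-MB-231 cells loaded with DAF-FM DA (5 µM) 30 min at 37°C, 5% CO2, PBS-washed, then incubated 2.5 h with compound at 1 or 10 µM (scopoletin at 10 µM). NO fluorescence imaged by laser scanning confocal microscopy.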

[6] = Anticancer activity against human MDA-MB-231 cells assessed as inhibition of cell proliferation measured after 48 hrs in presence of 3-amino-7-hydroxy-6-methoxy-2H-chromen-2-one by MTT assay; type: functional, cell-based; conditions: MDA-MB-23, 48 h
In short: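 MDA-MB-231 cells in DMEM with 10% FBS, ~5,000 cells/well, 24 h attachment, then compound for 48 h at 37°C, 5% CO2. MTT 0.5 mg/ml final for 4 h, DMSO solubilization, absorbance 570 nm; inhibition relative to untreated cells; experiments done three times.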

| SMILES | inhibition at 10 µM (MCF7 [1]) [%] | IC50 [2] [µM] | IC50 (MCF7 [3]) [µM] | IC50 (HepG2) [µM] | IC50 (A549) [µM] | IC50 (L02) [µM] | Drug metabolism [4] | Drug metabolism [5] | IC50 [6] [µM] |
| --- | --- | --- | --- | --- | --- | --- | --- | --- | --- |
| COc1cc2cc(N)c(=O)oc2cc1OCCOc1no[n+]([O-])c1S(=O)(=O)c1ccccc1 | 88.5 | 2.46 | 2.77 | 3.06 | 5.91 | 9.82 | Metabolite_Detected |  |  |
| COc1cc2cc(NC(C)=O)c(=O)oc2cc1OCCCOc1no[n+]([O-])c1S(=O)(=O)c1ccccc1 | 88.5 | 3.81 | 2.4 | 2.82 | 9.81 | 8.36 | Metabolite_Detected |  |  |
| COc1cc2cc(NC(C)=O)c(=O)oc2cc1OCCCCCCOc1no[n+]([O-])c1S(=O)(=O)c1ccccc1 | 48.6 | 7.89 | 11.3 | 6.59 | 15 | 17.3 | Metabolite_Detected |  |  |
| COc1cc2ccc(=O)oc2cc1OCCCCOc1no[n+]([O-])c1S(=O)(=O)c1ccccc1 | 84.4 | 2.79 | 3.04 | 3.25 | 6.14 | 9.33 | Metabolite_Detected |  |  |
| COc1cc2cc(NC(C)=O)c(=O)oc2cc1OCCOc1no[n+]([O-])c1S(=O)(=O)c1ccccc1 | 83.7 | 4.99 | 6.89 | 4.83 | 8.79 | 10.2 | Metabolite_Detected |  |  |
| COc1cc2ccc(=O)oc2cc1OCCCCCOc1no[n+]([O-])c1S(=O)(=O)c1ccccc1 | 87.1 | 3.17 | 3.85 | 3.42 | 10.6 | 8.86 | Metabolite_Detected |  |  |
| COc1cc2cc(N)c(=O)oc2cc1OCCCCCOc1no[n+]([O-])c1S(=O)(=O)c1ccccc1 | 88.8 | 2.4 | 2.62 | 3.46 | 6.88 | 12.2 | Metabolite_Detected |  |  |
| COc1cc2cc(N)c(=O)oc2cc1O | 7.13 | > 25 |  |  |  |  |  |  |  |
| COc1cc2cc(N)c(=O)oc2cc1OCCCCOc1no[n+]([O-])c1S(=O)(=O)c1ccccc1 | 89 | 1.93 | 2.28 | 2.64 | 5.03 | 8.63 | Metabolite_Detected |  |  |
| COc1cc2ccc(=O)oc2cc1O [SCOPOLETIN] | 7.95 | > 25 | > 25 | > 25 | > 25 | > 25 |  | Metabolite_Notdetected |  |
| COc1cc2cc(NC(C)=O)c(=O)oc2cc1OCCCCOc1no[n+]([O-])c1S(=O)(=O)c1ccccc1 | 80.4 | 3.15 | 3.44 | 3.29 | 7.19 | 9.19 | Metabolite_Detected |  |  |
| COc1cccc2c1C(=O)c1c(O)c3c(c(O)c1C2=O)C[C@@](O)(C(=O)CO)C[C@@H]3O[C@H]1C[C@H](N)[C@H](O)[C@H](C)O1 [DOXORUBICIN] |  | 0.55 | 0.6 | 0.62 |  | 0.59 |  |  |  |
| COc1cc2cc(NC(C)=O)c(=O)oc2cc1O | 5.21 |  |  |  |  |  |  |  |  |
| COc1cc2ccc(=O)oc2cc1OCCCCCCOc1no[n+]([O-])c1S(=O)(=O)c1ccccc1 | 84.8 | 3.35 | 4.48 | 3.79 | 9.43 | 12.4 | Metabolite_Detected |  |  |
| COc1cc2cc(N)c(=O)oc2cc1OCCCCCCOc1no[n+]([O-])c1S(=O)(=O)c1ccccc1 | 84.4 | 2.93 | 3.14 | 3.06 | 8.06 | 10.3 | Metabolite_Detected |  |  |
| COc1cc2ccc(=O)oc2cc1OCCOc1no[n+]([O-])c1S(=O)(=O)c1ccccc1 | 89.2 | 2.86 | 3.54 | 3.61 | 7.24 | 10.9 | Metabolite_Detected |  |  |
| COc1cc2ccc(=O)oc2cc1OCCCOc1no[n+]([O-])c1S(=O)(=O)c1ccccc1 | 88.6 | 1.85 | 2.27 | 2.9 | 5.45 | 7.82 |  |  |  |
| O=S(=O)(c1ccccc1)c1c(OCCCO)no[n+]1[O-] |  | 7.25 |  |  |  |  |  |  | 6.36 |
| COc1cc2cc(NC(C)=O)c(=O)oc2cc1OCCCCCOc1no[n+]([O-])c1S(=O)(=O)c1ccccc1 | 73.6 | 4.34 | 6.27 | 5.42 | 11.4 | 13.8 | Metabolite_Detected |  |  |
